Assay [1] in a line: Inhibition of reduced carboxymethylated kappa-casein fibril formation at 50 ug/mL measured every 5 mins after 1000 mins by thioflavin T staining-based binding assay. Put shortly:
(§1)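 RCM-κ-CN (0.5 mg/mL final) in 50 mM sodium phosphate pH 7.2 with 10 µM ThT and test compound (final DMSO ≤1%), incubated at 37 °C unshaken in sealed plates. Fluorescence (ex 440/em 490 nm) was read every 5 min for 1000 min. %FFi = 100×(ΔFc−ΔFs)/ΔFc versus a 1% DMSO control. Duplicates.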

A short description of assay [2]: Selectivity ratio of IC50 for reduced carboxymethylated kappa-casein fibril formation to IC50 for beta amyloid (1 to 40) fibril formation.
Assay [3] in a line: Inhibition of reduced carboxymethylated kappa-casein fibril formation measured every 5 mins after 1000 mins by thioflavin T staining-based binding assay. Put shortly: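 RCM-κ-CN fibrillation (0.5 mg/mL) at 37 °C, pH 7.2 phosphate (50 mM), 10 µM ThT, no shaking. ThT fluorescence 440/490 nm was read every 5 min over 1000 min. Duplicate samples. The positive control IC50 is the mean of four batches.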

Assay [4] in a line: Inhibition of beta amyloid (1 to 42) fibril formation at 50 ug/mL by thioflavin T staining-based binding assay.
Assay [5] is described as follows: Selectivity ratio of IC50 for reduced carboxymethylated kappa-casein fibril formation to IC50 for beta amyloid (1 to 42) fibril formation.
Assay [6] is described as follows: Inhibition of beta amyloid (1 to 40) fibril formation. The conditions noted are these: for pIC50: read-out: IC50.
The nature of assay [7]: Inhibition of reduced carboxymethylated kappa-casein fibril formation assessed as formation of shorter and stunted fibrils by transmission electron microscopy.
Assay [8] in a line: Inhibition of beta amyloid (1 to 42) fibril formation by thioflavin T staining-based binding assay.
The nature of assay [9]: Inhibition of beta amyloid (1 to 40) fibril formation by thioflavin T staining-based binding assay.
Assay [10] is described as follows: Inhibition of reduced carboxymethylated kappa-casein fibril formation at 5 ug/mL measured every 5 mins after 1000 mins by thioflavin T staining-based binding assay. Put shortly: as §1
A short description of assay [11]: Inhibition of reduced carboxymethylated kappa-casein fibril formation at 100 ug/mL measured every 5 mins after 1000 mins by thioflavin T staining-based binding assay. Put shortly: as §1
A short description of assay [12]: Inhibition of beta amyloid (1 to 40) fibril formation after 24 hrs by fluorimetry.
Assay [13] is described as follows: Inhibition of reduced carboxymethylated kappa-casein fibril formation at 17 ug/mL measured every 5 mins after 1000 mins by thioflavin T staining-based binding assay. Put shortly:
as §1

Assay [14] in a line: Inhibition of beta amyloid (1 to 42) fibril formation.
Assay [15] in a line: Inhibition of reduced carboxymethylated kappa-casein fibril formation at 12.5 ug/mL measured every 5 mins after 1000 mins by thioflavin T staining-based binding assay. Put shortly:
as §1

pIC50: −log10 of the molar value. Activity calls are given as the source filed them. No cut-off for these calls is given here.

`CO/C(=C\c1ccc(OC)c(OC)c1)C(=O)c1c(O)cc(OC)cc1OC`: the inhibition (in general, the change of the read-out against control, counted positive when it falls) in assay [1] stood at 35%.

As to `O=C(O[C@@H]1Cc2c(O)cc(O)cc2O[C@@H]1c1cc(O)c(O)c(O)c1)c1cc(O)c(O)c(O)c1` [EPIGALOCATECHIN GALLATE], the Ratio IC50 in assay [2] turned out to be 20; in assay [5], 10. For the same compound, the values for the pIC50 in [3] and in [6] were 5.43 and 6.74, respectively. Also, the inhibition in assay [4] and in [1] was 100% in each case.

For the compound `O=c1c(O)c(-c2ccc(O)cc2)oc2cc(O)cc(O)c12` [KAEMPFEROL], the figures for the Ratio IC50 in [2] and in assay [5] were 20 and 10, respectively. The pIC50 (as a rule, the negative decadic logarithm of the IC50, by convention in mol/L) was 4.48 in assay [3], 5.49 in assay [8] and 5.77 in [9]. Besides, the inhibition result in assay [7] is “Active”. In assay [1], the inhibition stood at 86%.

In assay [3], `CC(=O)Oc1cc(OC(C)=O)c2c(=O)c(OC(C)=O)c(-c3ccc(OC(C)=O)c(OC(C)=O)c3)oc2c1` gave a pIC50 of 5.17. Moreover, the inhibition result in assay [7] was “Active”. The compound also registered an inhibition in [1] of 90%.

Take `O=c1c(O)c(-c2ccc(O)cc2O)oc2cc(O)cc(O)c12` [MORIN]: the Ratio IC50 in [2] was determined as 206; in assay [5] it was 74. In addition, the figures for the negative-log IC50 (pIC50) in assay [3], in [8] and in assay [9] were 4.31, 6.17 and 6.62, respectively. For the same compound, the inhibition in [4] stood at 94%; in [1], 99%.

For `COc1ccc(-c2coc3cc(O)cc(O)c3c2=O)cc1`, the inhibition in [10] amounted to 0%.

For `Oc1ccc([C@H]2Oc3cc(O)cc(O)c3C[C@H]2O)cc1`, the inhibition in assay [11] was found to be 17%.

`O=c1c(O)c(-c2ccc(O)cc2)oc2cc(O)ccc12` came in with an inhibition in assay [10] of 0%.

Regarding `O=c1c(O)c(-c2cc(O)c(O)c(O)c2)oc2cc(O)cc(O)c12` [MYRICETIN], the pIC50 in assay [12] was 6.05; in [6] it was 6.70; in assay [8], 6.40; in assay [14], 6.47; in assay [9], 6.54. The compound also registered an inhibition in assay [13] of 92%. Further, the inhibition entry in assay [7] is “Active”.

In the case of `COc1ccc(-c2coc3cc(O)ccc3c2=O)cc1O` [CALYCOSIN], the inhibition in [10] came out at 1%. Moreover, the IC50 result in assay [6] is given as “Not Active”.

Turning to `Oc1cc(O)c2c(c1)O[C@H](c1ccc(O)c(O)c1)[C@H](O)C2` [(-)-EPICATECHIN], the negative-log IC50 (pIC50) in assay [8] was 5.25; in [9] it was 5.55. The same compound returned an inhibition in assay [1] of 7%.

In [3], `O=c1c(O)c(-c2cc(O)c(O)c(O)c2)oc2cc(O)ccc12` [ROBINETIN] gave a pIC50 of 4.86. The inhibition in assay [10] worked out at 89%. In addition, the inhibition result in assay [7] was “Active”.

`O=c1c(-c2ccc(O)cc2)coc2cc(O)ccc12` [DAIDZEIN]: the IC50 entry in [6] is “Active”. For the same compound, the inhibition in [1] is 25%.

For the compound `O=c1c(O)c(-c2ccc(O)c(O)c2)oc2cc(O)cc(O)c12` [QUERCETIN], the Ratio IC50 in [2] was 20; in assay [5], 10. Moreover, the pIC50 in [3] is 4.87; in assay [8], 6.14; in assay [9], 6.62. For the same compound, the inhibition in [4] came to 95%; in [1], 84%. Also, the inhibition entry in assay [7] was “Active”.

Take `Oc1cc(O)c2c(c1)O[C@H](c1ccc(O)c(O)c1)[C@@H](O)C2` [CIANIDANOL]: the figures for the negative logarithm of the IC50 (pIC50) in assay [8] and in assay [9] were 5.28 and 5.54, respectively. The inhibition in [1] is 0%.

In the case of `O=C1c2c(O)cc(O)cc2O[C@H](c2ccc(O)c(O)c2)[C@H]1O` [(+)-TAXIFOLIN], in assay [3], the pIC50 was 4.40. Moreover, the figures for the inhibition in [4] and in assay [1] were 57% and 84%, respectively.

Regarding `COc1ccc2c(=O)c(O)c(-c3cc(OC)c(OC)cc3CO)oc2c1`, in assay [15], the inhibition was found to be 0%.

With `O=c1c(O)c(-c2ccccc2)oc2cc(O)cc(O)c12` [GALANGIN], in assay [3], the pIC50 is 4.21. The IC50 result in assay [6] is “Not Active”. In addition, the inhibition entry in assay [7] is “Active”. Further, the inhibition in assay [1] was found to be 68%.

Compound `O=c1c(-c2ccc(O)cc2)coc2cc(O)cc(O)c12` [GENISTEIN] gave a negative-log IC50 (pIC50) in assay [3] of 3.72. Also, the inhibition was determined as 43% in [4] and 95% in assay [1]. Besides, the IC50 result in [6] is listed as “Active”.

These data come from ChEMBL document CHEMBL1157676, “Carboxymethylated-kappa-casein: a convenient tool for the identification of polyphenolic inhibitors of amyloid fibril formation” (Bioorg Med Chem, 2010).
